Experimental findings from ChEMBL document CHEMBL4364248, “Discovery of 1,2,4-oxadiazole-Containing hydroxamic acid derivatives as histone deacetylase inhibitors potential application in cancer therapy” (Eur J Med Chem, 2019) are described below.

Structures are written as SMILES.

The target of data set [1] is T1, Histone deacetylase 1 (Homo sapiens, UniProt Q13547). Kind of data set: Inhibition of recombinant full length HDAC1 (unknown origin) using Ac-peptide-AMC as substrate after 1 hr by fluorescence assay.
T1 sequence (Q13547 whole entry): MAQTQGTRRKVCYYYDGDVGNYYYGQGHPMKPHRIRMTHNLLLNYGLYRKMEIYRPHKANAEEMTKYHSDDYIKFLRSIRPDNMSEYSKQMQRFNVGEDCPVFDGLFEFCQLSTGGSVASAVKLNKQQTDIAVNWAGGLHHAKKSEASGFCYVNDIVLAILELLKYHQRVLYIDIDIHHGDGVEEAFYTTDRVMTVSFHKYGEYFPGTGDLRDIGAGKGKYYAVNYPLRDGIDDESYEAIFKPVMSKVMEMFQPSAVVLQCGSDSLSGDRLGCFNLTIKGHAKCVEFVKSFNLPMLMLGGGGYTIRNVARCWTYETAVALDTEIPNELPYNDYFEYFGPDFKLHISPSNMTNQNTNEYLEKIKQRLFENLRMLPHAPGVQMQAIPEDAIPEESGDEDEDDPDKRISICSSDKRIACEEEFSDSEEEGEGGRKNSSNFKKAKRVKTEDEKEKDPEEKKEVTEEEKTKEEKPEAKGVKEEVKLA
Data set [2] can be described thus: Volume of distribution at steady state in Sprague-Dawley rat at 5 mg/kg, iv measured upto 24 hrs by LC-MS/MS analysis. The class given is ADME, organism-based. The following applies: in vivo, read-out: Vdss. In short, it runs like this: (§1)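 SD rats (200-250 g), six per time point, given 5 mg/kg as a tail-vein bolus or orally. Blood was taken by cardiac puncture before dosing and at 5, 15, 30, 45 min and 1, 2, 4, 6, 8, 10, 12 and 24 h. Plasma was spun at 4000 g for 15 min at 4 °C and stored at -80 °C. Analysis was LC-MS/MS with multiple-reaction monitoring, followed by noncompartmental analysis.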

A short description of data set [3]: Half life in Sprague-Dawley rat at 5 mg/kg, iv measured upto 24 hrs by LC-MS/MS analysis. The class given is ADME, organism-based. The following applies: in vivo. In short, it runs like this:
as §1

In data set [4] the target is T1, Histone deacetylase 1. Kind of data set: Inhibition of recombinant full length HDAC1 (unknown origin) using Ac-peptide-AMC as substrate at 100 nM after 1 hr by fluorescence assay relative to control. In a few lines:
(§2)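 Full-length recombinant HDAC1 or HDAC6 was incubated with compound, trypsin and Ac-peptide-AMC substrate for 1 h at room temperature. Fluorescence was read at ex 355/em 460 nm. Inhibition was calculated against the DMSO vehicle control.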

In data set [5] the target is T2, Protein deacetylase HDAC6 (Homo sapiens) (UniProt Q9UBN7).
T2 sequence (whole entry): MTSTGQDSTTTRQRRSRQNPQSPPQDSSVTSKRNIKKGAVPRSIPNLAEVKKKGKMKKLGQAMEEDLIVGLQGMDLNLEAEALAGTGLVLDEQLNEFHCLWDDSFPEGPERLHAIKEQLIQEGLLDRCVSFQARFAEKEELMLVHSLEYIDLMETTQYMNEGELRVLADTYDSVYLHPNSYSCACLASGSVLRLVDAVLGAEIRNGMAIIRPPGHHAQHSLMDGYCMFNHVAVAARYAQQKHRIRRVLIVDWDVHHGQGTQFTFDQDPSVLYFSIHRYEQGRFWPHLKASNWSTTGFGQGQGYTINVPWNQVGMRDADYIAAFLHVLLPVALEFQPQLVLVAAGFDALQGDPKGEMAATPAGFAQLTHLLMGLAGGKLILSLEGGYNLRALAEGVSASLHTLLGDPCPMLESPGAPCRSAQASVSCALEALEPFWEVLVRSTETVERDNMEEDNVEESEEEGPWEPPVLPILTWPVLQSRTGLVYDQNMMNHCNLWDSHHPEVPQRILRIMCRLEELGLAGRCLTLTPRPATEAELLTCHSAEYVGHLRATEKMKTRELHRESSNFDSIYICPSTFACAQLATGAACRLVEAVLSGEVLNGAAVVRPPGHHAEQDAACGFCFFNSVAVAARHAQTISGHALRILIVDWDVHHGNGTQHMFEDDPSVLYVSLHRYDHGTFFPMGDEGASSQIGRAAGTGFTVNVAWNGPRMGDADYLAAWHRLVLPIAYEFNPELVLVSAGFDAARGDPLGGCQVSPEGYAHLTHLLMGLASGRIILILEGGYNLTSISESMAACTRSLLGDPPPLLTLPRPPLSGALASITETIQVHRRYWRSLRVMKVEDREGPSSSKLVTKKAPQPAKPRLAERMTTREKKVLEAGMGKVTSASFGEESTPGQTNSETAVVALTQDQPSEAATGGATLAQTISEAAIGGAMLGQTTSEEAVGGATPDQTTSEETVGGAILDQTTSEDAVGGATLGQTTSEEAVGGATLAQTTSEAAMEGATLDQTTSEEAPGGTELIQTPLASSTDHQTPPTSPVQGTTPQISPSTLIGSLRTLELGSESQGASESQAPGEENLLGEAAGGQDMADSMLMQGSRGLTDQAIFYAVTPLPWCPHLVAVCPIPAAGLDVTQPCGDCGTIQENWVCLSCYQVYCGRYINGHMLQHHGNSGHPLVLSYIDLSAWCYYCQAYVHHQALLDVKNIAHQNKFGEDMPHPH
Kind of data set: Inhibition of recombinant full length HDAC6 (unknown origin) using Ac-peptide-AMC as substrate at 100 nM after 1 hr by fluorescence assay relative to control. In a few lines:
as §2

The subject of data set [6] is Daudi. Kind of data set: Antitumour activity against human Daudi cells xenografted in NOD/SCID mouse assessed as reduction in tumour growth at 20 mg/kg, po treated on day 1,3 and 5 per week and measured for every 2 days. The class given is functional. The following applies: read-out: TGI. In short, it runs like this:
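Daudi cells (107 in 100 µL serum-free RPMI 1640) were injected s.c. into the right flank of 5–6 week female NOD/SCID mice. At 100–200 mm3, mice were randomized six per group. Dosing was 10 mg/kg i.v. or 20 mg/kg p.o. in 8% HP-β-CD on days 1, 3 and 5 each week. Tumors were measured by caliper every 2 days, with TV = length × width² × 0.5.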

For data set [7], the target named is Histone deacetylase 11 (Homo sapiens, UniProt Q96DB2). Put plainly: Inhibition of recombinant full length human HDAC11 expressed in baculovirus infected Sf9 cells using Ac-peptide-AMC as substrate after 1 hr by fluorescence assay.
Sequence of Histone deacetylase 11 (Q96DB2 whole entry): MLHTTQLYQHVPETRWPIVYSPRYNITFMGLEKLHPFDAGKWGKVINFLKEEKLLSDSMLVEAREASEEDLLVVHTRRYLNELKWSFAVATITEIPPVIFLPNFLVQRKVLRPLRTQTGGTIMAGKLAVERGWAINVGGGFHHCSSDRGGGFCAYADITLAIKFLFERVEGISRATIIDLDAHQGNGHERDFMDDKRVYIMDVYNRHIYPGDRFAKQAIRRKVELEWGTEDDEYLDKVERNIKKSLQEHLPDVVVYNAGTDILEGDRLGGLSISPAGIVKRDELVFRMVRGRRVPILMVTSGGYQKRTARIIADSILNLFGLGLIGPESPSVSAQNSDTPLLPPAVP
Data set [8] deals with Raji. Put plainly: Antiproliferative activity against human Raji cells after 72 hrs by MTT assay. The class given is functional, cell-based.
Data set [9] can be described thus: Toxicity in NOD/SCID mouse xenografted with human Daudi cells assessed as organ damage at 20 mg/kg, po treated on day 1,3 and 5 per week and measured for every 2 days by H and E staining based assay. The following applies: in vivo, 48 h. The class given is organism-based. In short, it runs like this: (§3)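 Female NOD/SCID mice (5–6 weeks) bearing s.c. Daudi xenografts, six per group. Dosing was 10 mg/kg i.v. or 20 mg/kg p.o. in 8% HP-β-CD on days 1, 3 and 5 weekly. Behaviour was observed, and organ tissues were collected at sacrifice for H&E staining.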

The test system of data set [10] is A2780S. Kind of data set: Antiproliferative activity against human A2780S cells after 72 hrs by MTT assay. Type of data set: functional, cell-based.
A short description of data set [11]: Toxicity in NOD/SCID mouse xenografted with human Daudi cells at 20 mg/kg, po treated on day 1,3 and 5 per week and measured for every 2 days. Type of data set: organism-based. The following applies: in vivo, 48 h. In short, it runs like this: as §3
The subject of data set [12] is JeKo-1. Kind of data set: Cell cycle arrest in human JeKo1 cells assessed as accumulation at S phase at 1000 nM after 24 hrs by propidium iodide staining based flow cytometric analysis (reference value: 26.13 %). The class given is functional.
For data set [13], the system named is JeKo-1. Put plainly: Cell cycle arrest in human JeKo1 cells assessed as accumulation at G2/M phase at 1000 nM after 24 hrs by propidium iodide staining based flow cytometric analysis (reference value: 10.71 %). The class given is functional.
Data set [14] can be described thus: AUC ( 0 to t) in Sprague-Dawley rat at 5 mg/kg, po measured upto 24 hrs by LC-MS/MS analysis. The class given is ADME, organism-based. Set-up: dose 5 mg/kg, time < 24 hr, route oral. The following applies: in vivo. In short, it runs like this:
as §1

Data set [15] deals with Protein deacetylase HDAC6 (Homo sapiens, UniProt Q9UBN7). Kind of data set: Inhibition of recombinant full length HDAC6 (unknown origin) using Ac-peptide-AMC as substrate after 1 hr by fluorescence assay.
Data set [16] concerns the target T2, Protein deacetylase HDAC6 (Homo sapiens). Put plainly: Inhibition of HDAC6 in human MM1S cells assessed as increase in alpha tubulin acetylation after 6 hrs by Western blot analysis. Type of data set: cell-based.
In data set [17] the test system is JeKo-1. Put plainly: Cell cycle arrest in human JeKo1 cells assessed as accumulation at G2/M phase at 100 nM after 24 hrs by propidium iodide staining based flow cytometric analysis (reference value: 10.71 %). Type of data set: functional.

As to `Cc1ccc(CN2CCC(c3noc(CN(C)c4ncc(C(=O)NO)cn4)n3)CC2)cc1`, the IC50 is 1.8 nM in [1]; more than 10000 nM in data set [7]; 12.1 nM in [8]; 40 nM in data set [10]; 56 nM in data set [15]. The Vd in data set [2] was 6.33 L/kg. For the same molecule, the half-life in data set [3] was 23.4 min. For the same molecule, the inhibition in data set [4] is 96%; in [5] it was 71%; in data set [16] it was “Dose-dependent effect”. In addition, the inhibition in vivo at 20 mg/kg in data set [6] stood at 53.8%. Besides, the Activity entry in data set [9] is given as “Non-Toxic”; in data set [11], “Non-Toxic”; in data set [12] it was 12.82%; in data set [13], 4.32%; in data set [17], 10.77%. The AUC(0-t) at 24 h in [14] was found to be 232 ng·h/mL.
